Experimental data: ChEMBL document CHEMBL4190262, “Tuning of β-glucosidase and α-galactosidase inhibition by generation and in situ screening of a library of pyrrolidine-triazole hybrid molecules” (Eur J Med Chem, 2017)
pIC50: −log10 of the molar value. Calls of active or inactive are those of the source. The calls are words filed in the database; no cut-off is given here.

Legend:
[1] = target: T1, Beta-galactosidase (Aspergillus oryzae) (UniProt B7VU80); assay: Inhibition of Aspergillus oryzae beta-galactosidase at 1 mM using p-nitrophenyl glycopyranoside preincubated for 5 mins followed by substrate addition measured after 20 mins by visible absorption spectroscopic method relative to control
T1 sequence (whole entry): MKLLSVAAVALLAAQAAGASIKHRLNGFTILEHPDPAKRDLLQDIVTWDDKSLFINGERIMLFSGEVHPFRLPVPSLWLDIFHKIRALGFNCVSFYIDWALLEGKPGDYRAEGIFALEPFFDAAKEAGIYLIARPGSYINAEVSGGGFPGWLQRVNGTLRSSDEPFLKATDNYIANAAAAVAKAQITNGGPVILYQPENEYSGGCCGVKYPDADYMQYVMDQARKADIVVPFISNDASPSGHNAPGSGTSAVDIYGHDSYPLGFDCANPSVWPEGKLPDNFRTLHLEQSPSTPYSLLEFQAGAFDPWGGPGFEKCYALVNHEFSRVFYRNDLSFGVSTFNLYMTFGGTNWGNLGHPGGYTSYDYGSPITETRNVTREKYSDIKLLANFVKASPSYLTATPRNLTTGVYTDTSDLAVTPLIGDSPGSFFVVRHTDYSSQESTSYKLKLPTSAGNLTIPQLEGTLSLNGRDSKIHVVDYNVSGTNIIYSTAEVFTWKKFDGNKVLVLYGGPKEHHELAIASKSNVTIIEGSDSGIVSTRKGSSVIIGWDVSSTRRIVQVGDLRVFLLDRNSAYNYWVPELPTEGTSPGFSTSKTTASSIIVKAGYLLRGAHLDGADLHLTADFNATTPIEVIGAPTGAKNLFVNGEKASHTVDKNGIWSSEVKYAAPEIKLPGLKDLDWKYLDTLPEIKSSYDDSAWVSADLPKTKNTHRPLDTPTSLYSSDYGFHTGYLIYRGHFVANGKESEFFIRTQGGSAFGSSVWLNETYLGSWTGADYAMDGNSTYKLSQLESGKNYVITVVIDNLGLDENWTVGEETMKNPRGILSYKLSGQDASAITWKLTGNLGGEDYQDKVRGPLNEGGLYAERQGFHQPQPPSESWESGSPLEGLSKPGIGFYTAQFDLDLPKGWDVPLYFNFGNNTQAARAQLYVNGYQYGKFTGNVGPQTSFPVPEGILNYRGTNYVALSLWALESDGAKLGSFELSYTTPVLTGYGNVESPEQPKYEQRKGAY
Method in brief: (§1)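 Test compound at 1 mM in well. Mix: 0.01–0.5 units/mL enzyme plus 10 mM p-nitrophenyl glycopyranoside (aqueous solution), buffered to the enzyme's optimal pH. Enzyme and inhibitor preincubated 5 min at rt. Substrate then added and incubated 20 min at 37 °C. Stopped with sodium borate (pH 9.8). p-Nitrophenolate read at 405 nm. Duplicates averaged.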

Saccharomyces cerevisiae = assay: Inhibition of yeast alpha glucosidase at 1 mM using p-nitrophenyl glycopyranoside preincubated for 5 mins followed by substrate addition measured after 20 mins by visible absorption spectroscopic method relative to control; method in brief: as §1
Cornu aspersum = assay: Inhibition of snail beta-mannosidase at 1 mM using p-nitrophenyl glycopyranoside preincubated for 5 mins followed by substrate addition measured after 20 mins by visible absorption spectroscopic method relative to control; method in brief: as §1
Canavalia ensiformis = assay: Inhibition of jack bean beta-N-acetylglucosaminidase at 1 mM using p-nitrophenyl glycopyranoside preincubated for 5 mins followed by substrate addition measured after 20 mins by visible absorption spectroscopic method relative to control; method in brief: as §1
[2] = target: T2, Lysosomal acid glucosylceramidase (Homo sapiens, UniProt P04062); assay: Inhibition of human lysosomal beta-glucocerebrosidase using 4-methylumbelliferyl-beta-D-glucopyranoside as substrate preincubated for 45 mins followed by substrate addition measured after 30 mins by fluorescence spectroscopic method
T2 sequence (P04062 whole entry): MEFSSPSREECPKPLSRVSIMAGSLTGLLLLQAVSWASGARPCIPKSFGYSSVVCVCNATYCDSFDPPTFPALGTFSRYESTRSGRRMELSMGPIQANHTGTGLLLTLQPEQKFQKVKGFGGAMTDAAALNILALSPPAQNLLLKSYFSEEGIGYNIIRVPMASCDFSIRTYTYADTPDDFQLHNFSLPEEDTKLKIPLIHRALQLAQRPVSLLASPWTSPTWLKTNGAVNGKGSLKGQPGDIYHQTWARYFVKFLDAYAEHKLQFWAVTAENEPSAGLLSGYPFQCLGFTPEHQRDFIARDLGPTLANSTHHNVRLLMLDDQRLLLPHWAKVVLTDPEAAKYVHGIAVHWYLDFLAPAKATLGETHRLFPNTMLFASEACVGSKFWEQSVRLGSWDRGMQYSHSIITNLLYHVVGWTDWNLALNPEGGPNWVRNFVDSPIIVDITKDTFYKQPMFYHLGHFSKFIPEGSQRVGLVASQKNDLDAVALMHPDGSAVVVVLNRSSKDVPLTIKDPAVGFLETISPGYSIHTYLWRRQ
Method in brief: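 Enzyme in 100 mM McIlvaine buffer pH 5.2 with 0.25% sodium taurocholate and 0.1% Triton X-100, with inhibitor. Preincubated at 0 °C for 45 min, then started with 3 mM 4-methylumbelliferyl glycoside substrate solution and incubated 30 min at 37 °C. Stopped with 400 mM glycine-NaOH pH 10.6. 4-Methylumbelliferone fluorescence read at ex 362/em 450 nm.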

Beta-galactosidase = target: T3, Beta-galactosidase (Bos taurus, UniProt Q58D55); assay: Inhibition of bovine liver beta-galactosidase using p-nitrophenyl glycopyranoside preincubated for 5 mins followed by substrate addition measured after 20 mins by visible absorption spectroscopic method
T3 sequence (Q58D55 whole entry): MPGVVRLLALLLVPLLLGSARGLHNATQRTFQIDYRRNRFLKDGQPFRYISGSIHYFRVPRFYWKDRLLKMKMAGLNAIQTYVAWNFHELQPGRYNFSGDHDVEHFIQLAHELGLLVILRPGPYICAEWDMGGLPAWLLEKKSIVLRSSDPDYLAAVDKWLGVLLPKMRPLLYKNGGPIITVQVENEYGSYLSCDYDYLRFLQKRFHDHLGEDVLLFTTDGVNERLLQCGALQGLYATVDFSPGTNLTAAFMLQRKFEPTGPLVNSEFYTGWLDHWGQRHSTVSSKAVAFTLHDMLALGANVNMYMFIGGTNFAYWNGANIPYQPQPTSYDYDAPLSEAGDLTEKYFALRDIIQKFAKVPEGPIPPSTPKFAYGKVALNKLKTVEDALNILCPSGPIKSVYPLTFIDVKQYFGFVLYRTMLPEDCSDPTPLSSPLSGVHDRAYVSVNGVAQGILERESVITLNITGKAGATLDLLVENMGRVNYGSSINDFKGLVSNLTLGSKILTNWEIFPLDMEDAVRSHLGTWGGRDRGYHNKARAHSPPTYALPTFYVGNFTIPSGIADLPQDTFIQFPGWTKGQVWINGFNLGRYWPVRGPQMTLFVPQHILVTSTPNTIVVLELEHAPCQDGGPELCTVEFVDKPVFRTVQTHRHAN
Method in brief: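 IC50 determined only for compounds giving ≥80% inhibition at 1 mM, read from plots of % inhibition versus inhibitor concentration. p-Nitrophenyl glycopyranoside substrate (10 mM solution) at the enzyme's optimal pH, with 0.01–0.5 units/mL enzyme. 5 min rt preincubation with enzyme, then 20 min at 37 °C. Borate stop (pH 9.8), absorbance at 405 nm. Duplicates averaged.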

Row | inhibition [1] | inhibition (Saccharomyces cerevisiae) | inhibition (Cornu aspersum) | inhibition (Canavalia ensiformis) | pIC50 [2] | pIC50 (Beta-galactosidase) | SMILES
1 | 41% | inactive | inactive | inactive | 4.55 | 3.76 | O[C@@H]1[C@H](O)CN[C@@H]1Cn1cc(-c2ccccc2)nn1
2 | inactive | inactive | inactive | inactive | 4.96 | 3.34 | O[C@@H]1[C@H](O)CN[C@H]1Cn1cc(-c2ccccc2)nn1
